Values after ≈ are worked out from the molar mass of the structure shown.
Tests used:
H22 [1] = assay: Antitumor activity against mouse H22 cells xenografted in Kunming mouse assessed as tumor growth inhibition rate at 20 mg/kg, po administered for 10 days relative to control; format: functional; settings: H22, 240 h
Method in brief: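 H22 tumour cells were harvested in exponential growth and inoculated subcutaneously into the right flank axilla. Mice were randomised into groups of 10. Test compound in 0.5% CMC-Na was given intragastrically daily for 10 days. Solvent controls got an equal volume of CMC-Na, and positive controls got cyclophosphamide 20 mg/kg ip in saline. Tumours were weighed at sacrifice to give the inhibition rate.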

CCRF S-180 [2] = assay: Antitumor activity against mouse S180 cells xenografted in Kunming mouse assessed as tumor growth inhibition rate at 20 mg/kg, po administered for 10 days relative to control; format: functional; settings: CCRF S-180, 240 h
Method in brief: (§1)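 Tumour cells taken in exponential growth and inoculated subcutaneously into the right flank axilla. Mice randomised, 10 per group. Compound in 0.5% CMC-Na given intragastrically daily for 10 days. Solvent control got an equal volume of vehicle; positive control got cyclophosphamide 20 mg/kg i.p. in saline. Tumours weighed at sacrifice; inhibition rate calculated against solvent control.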

H22 [3] = assay: Antitumor activity against mouse H22 cells xenografted in Kunming mouse assessed as tumor growth inhibition rate at 240 mg/kg, po administered for 10 days relative to control; format: functional; settings: H22, 240 h; method in brief: as §1
SK-OV-3 = assay: Anticancer activity against human SKOV3 cells after 72 hrs by MTT assay; settings: SK-OV-3, 72 h
CCRF S-180 [4] = assay: Antitumor activity against mouse S180 cells xenografted in po dosed Kunming mouse assessed as tumor tumor growth inhibition rate administered for 10 days relative to control; format: functional, organism-based; method in brief: as §1
HL-60 = assay: Anticancer activity against human HL60 cells after 48 hrs by MTT assay; settings: HL-60, 48 h
[5] = Lipophilicity, log P of the compound; format: physicochemical; settings: octanol/water
CCRF S-180 [6] = assay: Antitumor activity against mouse S180 cells xenografted in Kunming mouse assessed as tumor growth inhibition rate at 180 mg/kg, po administered for 10 days relative to control; format: functional; settings: CCRF S-180, 240 h; method in brief: as §1
K562 = assay: Anticancer activity against human K562 cells after 48 hrs by MTT assay; settings: K562, 48 h
Mus musculus [7] = assay: Toxicity in Kunming mouse assessed as mouse mortality at 5000 mg/kg, po administered in 24 hr duration measured after 7 days; format: organism-based; parameters: dose 5000 mg/kg, route oral; settings: in vivo, 168 h
Method in brief: (§2)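 Acute toxicity test in Kunming mice (18–22 g), each group treated with one compound. The compound was given orally within 24 h, and mice were then monitored continuously for up to 7 days for abnormal behaviour or death.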

CCRF S-180 [8] = assay: Antitumor activity against mouse S180 cells xenografted in Kunming mouse assessed as tumor growth inhibition rate at 60 mg/kg, po administered for 10 days relative to control; format: functional; settings: CCRF S-180, 240 h; method in brief: as §1
A-431 = assay: Anticancer activity against human A431 cells after 72 hrs by MTT assay; settings: A-431, 72 h
H22 [9] = assay: Antitumor activity against mouse H22 cells xenografted in Kunming mouse assessed as tumor growth inhibition rate at 80 mg/kg, po administered for 10 days relative to control; format: functional; settings: H22, 240 h; method in brief: as §1
HepG2 = assay: Anticancer activity against human HepG2 cells after 72 hrs by MTT assay; settings: HepG2, 72 h
Mus musculus [10] = assay: Toxicity in Kunming mouse assessed as mouse mortality at 4500 mg/kg, po administered in 24 hr duration measured after 7 days; format: organism-based; parameters: dose 4500 mg/kg, route oral; settings: in vivo, 168 h; method in brief: as §2
CCRF S-180 [11] = assay: Antitumor activity against mouse S180 cells xenografted in Kunming mouse assessed as tumor tumor growth inhibition rate at 10 mg/kg, po administered for 10 days relative to control; format: functional; settings: CCRF S-180, 240 h; method in brief: as §1
H22 [12] = assay: Antitumor activity against mouse H22 cells xenografted in Kunming mouse assessed as tumor growth inhibition rate at 10 mg/kg, po administered for 10 days relative to control; format: functional; settings: H22, 240 h; method in brief: as §1
H22 [13] = assay: Antitumor activity against mouse H22 cells xenografted in Kunming mouse assessed as tumor growth inhibition rate at 30 mg/kg, po administered for 10 days relative to control; format: functional; settings: H22, 240 h; method in brief: as §1
CCRF S-180 [14] = assay: Antitumor activity against mouse S180 cells xenografted in Kunming mouse assessed as tumor growth inhibition rate at 90 mg/kg, po administered for 10 days relative to control; format: functional; settings: CCRF S-180, 240 h; method in brief: as §1
CCRF S-180 [15] = assay: Antitumor activity against mouse S180 cells xenografted in Kunming mouse assessed as tumor growth inhibition rate at 30 mg/kg, po administered for 10 days relative to control; format: functional; settings: CCRF S-180, 240 h; method in brief: as §1
H22 [16] = assay: Antitumor activity against mouse H22 cells xenografted in Kunming mouse assessed as tumor growth inhibition rate at 35 mg/kg, po administered for 10 days relative to control; format: functional; settings: H22, 240 h; method in brief: as §1
H22 [17] = assay: Antitumor activity against mouse H22 cells xenografted in Kunming mouse assessed as tumor growth inhibition rate at 140 mg/kg, po administered for 10 days relative to control; format: functional; settings: H22, 240 h; method in brief: as §1
H22 [18] = assay: Antitumor activity against mouse H22 cells xenografted in Kunming mouse assessed as tumor growth inhibition rate at 70 mg/kg, po administered for 10 days relative to control; format: functional; settings: H22, 240 h; method in brief: as §1

SMILES | IC50 (SK-OV-3) | IC50 (HL-60) | logP [5] | IC50 (K562) | IC50 (A-431) | IC50 (HepG2) | further results
O=P1(N(CCCl)CCCl)NCCCO1 (stereo not given) [CYCLOPHOSPHAMIDE ANHYDROUS] |  |  |  |  |  |  | inhibition in vivo at 20 mg/kg (H22 [1]): 56.2%; inhibition in vivo at 20 mg/kg (CCRF S-180 [2]): 81.7%
N#Cc1c(F)c(Cl)c2c(C(=O)c3ccccc3)c3n(c(=N)c2c1F)CCCN3 | 1.2 µg/mL (≈ 3.01 µM) | 0.01 µg/mL (≈ 0.0251 µM) | 3.35 | 0.03 µg/mL (≈ 0.0752 µM) | 0.5 µg/mL (≈ 1.25 µM) | 0.3 µg/mL (≈ 0.752 µM) | inhibition in vivo at 240 mg/kg (H22 [3]): 0%; inhibition (CCRF S-180 [4]): Dose-dependent effect; inhibition in vivo at 180 mg/kg (CCRF S-180 [6]): 52.8%; inhibition in vivo at 20 mg/kg (H22 [1]): 12.1%; Activity (Mus musculus [7]): Non-toxic; inhibition in vivo at 20 mg/kg (CCRF S-180 [2]): 42.8%; inhibition in vivo at 60 mg/kg (CCRF S-180 [8]): 41.1%; inhibition in vivo at 80 mg/kg (H22 [9]): 28.2%
N#Cc1c(F)c(F)c2c(C(=O)c3ccc(Cl)cc3)c3n(c(=N)c2c1F)CCN3 | 34.5 µg/mL (≈ 85.7 µM) | 0.5 µg/mL (≈ 1.24 µM) | 3.36 | 1 µg/mL (≈ 2.48 µM) | 4.9 µg/mL (≈ 12.2 µM) | 17.7 µg/mL (≈ 43.9 µM) | 
N#Cc1c(Cl)c(Cl)c2c(C(=O)c3ccccc3)c3n(c(=N)c2c1Cl)CCN3 | 19.7 µg/mL (≈ 47.2 µM) | 0.8 µg/mL (≈ 1.92 µM) | 4.03 | 0.7 µg/mL (≈ 1.68 µM) | 3.4 µg/mL (≈ 8.14 µM) | 4.4 µg/mL (≈ 10.5 µM) | 
COc1ccc(C(=O)c2c3n(c(=N)c4c(F)c(C#N)c(F)c(Cl)c24)CCO3)cc1 | 23.8 µg/mL (≈ 57.2 µM) | 1 µg/mL (≈ 2.41 µM) | 3.21 | 0.5 µg/mL (≈ 1.2 µM) | 2.1 µg/mL (≈ 5.05 µM) | 2 µg/mL (≈ 4.81 µM) | 
CCOC(=O)c1c2n(c(=N)c3c(Cl)c(C#N)c(Cl)c(Cl)c13)CCN2 | 50.1 µg/mL (≈ 130 µM) | 1.7 µg/mL (≈ 4.41 µM) | 3.44 | 1.6 µg/mL (≈ 4.15 µM) | 40.6 µg/mL (≈ 105 µM) | 38.2 µg/mL (≈ 99.1 µM) | 
N#Cc1c(Cl)c(Cl)c2c(C(=O)c3ccccc3)c3n(c(=N)c2c1Cl)CCO3 | 17.4 µg/mL (≈ 41.6 µM) | 6 µg/mL (≈ 14.3 µM) | 3.97 | 2.2 µg/mL (≈ 5.25 µM) | 14.5 µg/mL (≈ 34.6 µM) | 0.3 µg/mL (≈ 0.717 µM) | 
CCOC(=O)c1c2n(c(=N)c3c(F)c(C#N)c(F)c(F)c13)CCN2 | 0.04 µg/mL (≈ 0.119 µM) | 0.02 µg/mL (≈ 0.0595 µM) | 2.04 | 0.0005 µg/mL (≈ 0.00149 µM) | 3.4 µg/mL (≈ 10.1 µM) | 0.4 µg/mL (≈ 1.19 µM) | Activity (Mus musculus [10]): Toxic; inhibition (CCRF S-180 [4]): Dose-dependent effect; inhibition in vivo at 10 mg/kg (CCRF S-180 [11]): 39.2%; inhibition in vivo at 10 mg/kg (H22 [12]): 11.4%; inhibition in vivo at 30 mg/kg (H22 [13]): 27.5%; inhibition in vivo at 90 mg/kg (CCRF S-180 [14]): 26.6%; inhibition in vivo at 30 mg/kg (CCRF S-180 [15]): 54.2%
CC(=O)c1c2n(c(=N)c3c(F)c(C#N)c(F)c(Cl)c13)CCN2 | 6.2 µg/mL (≈ 19.2 µM) | 0.9 µg/mL (≈ 2.79 µM) | 1.67 | 0.4 µg/mL (≈ 1.24 µM) | 20.4 µg/mL (≈ 63.2 µM) | 6.4 µg/mL (≈ 19.8 µM) | 
N#Cc1c(F)c(F)c2c(C(=O)c3ccccc3)c3n(c(=N)c2c1F)CCN3 | 0.2 µg/mL (≈ 0.543 µM) | 0.001 µg/mL (≈ 0.00272 µM) | 2.63 | 0.08 µg/mL (≈ 0.217 µM) | 0.8 µg/mL (≈ 2.17 µM) | 1.2 µg/mL (≈ 3.26 µM) | 
Cc1ccc(C(=O)c2c3n(c(=N)c4c(F)c(C#N)c(F)c(Cl)c24)CCCN3)cc1 | 76.4 µg/mL (≈ 185 µM) | 14.6 µg/mL (≈ 35.4 µM) | 3.85 | 2.3 µg/mL (≈ 5.57 µM) | 27.5 µg/mL (≈ 66.6 µM) | 24.6 µg/mL (≈ 59.6 µM) | 
COc1ccc(C(=O)c2c3n(c(=N)c4c(F)c(C#N)c(F)c(F)c24)CCCN3)cc1 | 2.6 µg/mL (≈ 6.31 µM) | 0.02 µg/mL (≈ 0.0485 µM) | 2.7 | 0.01 µg/mL (≈ 0.0243 µM) | 1.1 µg/mL (≈ 2.67 µM) | 0.8 µg/mL (≈ 1.94 µM) | inhibition in vivo at 35 mg/kg (H22 [16]): 34.7%; inhibition (CCRF S-180 [4]): Dose-dependent effect; inhibition in vivo at 140 mg/kg (H22 [17]): 29.3%; inhibition in vivo at 180 mg/kg (CCRF S-180 [6]): 19.1%; Activity (Mus musculus [7]): Non-toxic; inhibition in vivo at 20 mg/kg (CCRF S-180 [2]): 35.9%; inhibition in vivo at 60 mg/kg (CCRF S-180 [8]): 38%; inhibition in vivo at 70 mg/kg (H22 [18]): 45.6%
N#Cc1c(F)c(Cl)c2c(C(=O)c3ccccc3)c3n(c(=N)c2c1F)CCO3 | 29.2 µg/mL (≈ 75.7 µM) | 1.5 µg/mL (≈ 3.89 µM) | 3.21 | 1.7 µg/mL (≈ 4.41 µM) | 2.3 µg/mL (≈ 5.96 µM) | 3.6 µg/mL (≈ 9.33 µM) | 
N#Cc1c(F)c(F)c2c(C(=O)c3ccccc3)c3n(c(=N)c2c1F)CCCN3 | 16.4 µg/mL (≈ 42.9 µM) | 0.3 µg/mL (≈ 0.785 µM) | 2.71 | 0.02 µg/mL (≈ 0.0523 µM) | 2.4 µg/mL (≈ 6.28 µM) | 1.1 µg/mL (≈ 2.88 µM) | 
N#Cc1c(Cl)c(Cl)c2c(C(=O)c3ccccc3)c3n(c(=N)c2c1Cl)CCCN3 | 51.2 µg/mL (≈ 119 µM) | 10.7 µg/mL (≈ 24.8 µM) | 4.11 | 1.2 µg/mL (≈ 2.78 µM) | 10.1 µg/mL (≈ 23.4 µM) | 9.3 µg/mL (≈ 21.5 µM) | 
CC(=O)c1c2n(c(=N)c3c(F)c(C#N)c(F)c(F)c13)CCN2 | 0.02 µg/mL (≈ 0.0653 µM) | 0.02 µg/mL (≈ 0.0653 µM) | 1.03 | 0.1 µg/mL (≈ 0.327 µM) | 4.4 µg/mL (≈ 14.4 µM) | 3.1 µg/mL (≈ 10.1 µM) | 
